Compound activity: PubChem BioAssay, Johns Hopkins Ion Channel Center
Shown are actives, neighbours in structure and some others; about 3.7% of the full set was active somewhere.
KCNK9 inh: blocks the human KCNK9 two-pore domain potassium channel; B-score at 10 µM; HEK293 KCNK9, FluxOR thallium flux fluorescence; hits give low values; hit rate 1.2% among 310,000; Q9NPC2;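 active = ratio B-score over 3 SD below the library mean, with starting fluorescence within 5 SD of its mean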;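 also: negative B-score means less thallium flux so channel inhibition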
hERG protect: compounds protecting human hERG from proarrhythmic drug block | activation (rescue from dofetilide block), less the hit threshold, % at 10 µM | CHO-hERG, FluxOR thallium flux, dofetilide IC70 present | hit rate 0.51% among 310,000 | Q12809;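 active = activation above the mean of controls blocked by dofetilide plus 5 SD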;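 also: thallium influx through hERG after potassium depolarization seen as dye fluorescence rise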
KCNQ1 pot: potentiators or activators of human KCNQ1 potassium channel; P51787; CHO-K1 KCNQ1, thallium flux FluxOR fluorescence; hits give high values; B-score at 10 µM; hit rate 0.35% among 310,000; AID 2648;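 active = fluorescence ratio B-score, a plate-corrected score, at least three library SD, with initial intensity B-score within 5 SD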
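Assay system: CHO-K1 cells stably expressing KCNQ1; Medium: assay buffer with matched DMSO; Also added: K+/Tl+ depolarizing stimulus; Dosing: single dose; Timing: dye 90 min, compound 20 min, room temperature; Measured by: kinetic FluxOR thallium fluorescence, 10-s 1-Hz baseline, 110-s post-stimulus read; Read-out: peak-minus-minimum fluorescence over initial fluorescence, negative-control normalized, B-scored.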
KCNK3 inh: human KCNK3 channel inhibition, primary screen | O14649 | CHO-KCNK3 thallium flux, FluxOR fluorescence; hits give low values | B-score at 10 µM | hit rate 0.84% among 340,000;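 active = B-score under library mean minus 4 SD, starting fluorescence ratio at most library mean plus 5 SD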;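 also: more negative B-score means stronger inhibition of thallium flux through KCNK3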
KCNQ1 block: inhibitors of human KCNQ1 potassium channel. P51787. CHO-K1 KCNQ1, FluxOR thallium flux fluorescence; hits give high values. B-score at 10 µM. hit rate 1.3% among 310,000;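 active = compounds whose thallium flux B-score, printed positive for inhibition, exceeds three library SD while starting fluorescence stays within three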;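 also: channel opened by potassium depolarization with thallium stimulus after 20 min compound exposure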
Kir21 block: blocks the mouse Kir2.1 inward-rectifier potassium channel; P35561; HEK293-Kir2.1, FluxOR thallium flux fluorescence; hits give low values; hit rate 0.85% among 310,000; B-score at 10 µM; AID 1672;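 active = fluorescence ratio B-score at or below minus 3 SD of library scores, with starting-brightness B-score within 2 SD, cut at about -4.2 in these data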;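 also: channel flux triggered by added potassium and thallium sulfate stimulus; B-score of peak minus minimum fluorescence over baseline after thallium stimulus; more negative B-score means stronger Kir2.1 block with less thallium influx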
KCNK9 block conf: human KCNK9 inhibitor confirmation; shares compounds with KCNK9 inh; hit rate 43% among 4,900; inhibition, % at 10 µM; HEK293 KCNK9 cells, FluxOR thallium flux fluorescence;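 active = thallium signal inhibited by more than 5 SD of the compound-free buffer control wells, on both duplicate plates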;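 also: 0% = assay buffer control wells without compound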
Kir2-1 spec: selectivity of KCNK9 modulators against mouse Kir2.1; Kir2.1 cells, FluxOR thallium flux fluorescence; inhibition, % at 10 µM; hit rate 4% among 4,900; shares compounds with KCNK9 inh; AID 492993;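 active = thallium signal drop more than 5 SD beyond the mean of the no-compound control wells, seen in both duplicate plates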;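 also: signal is fluorescence rise after thallium addition divided by baseline fluorescence; plate controls were assay buffer only for no effect and full block by chlorpromazine control for full effect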
HEK293 Tl ctr: second counter-screen for KCNK9 modulators: effect in non-induced cells; inhibition, % at 10 µM; shares compounds with KCNK9 inh; non-induced KCNK9-HEK293, FluxOR thallium flux; hit rate 40% among 4,900; AID 492997;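 active = thallium signal drop beyond 5 SD of the untreated control mean, on both duplicate plates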;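 also: plate controls were buffer only IC0 wells for no effect and SID17386958 at its maximal inhibitory level for full effect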
* hit, by the source's call; i = inactive; . = not tested or not shown.

SMILES	KCNK9 inh	hERG protect	KCNQ1 pot	KCNK3 inh	KCNQ1 block	Kir21 block	KCNK9 block conf	Kir2-1 spec	HEK293 Tl ctr
O=C(O)c1ccc(N2CCc3ccccc32)c([N+](=O)[O-])c1	i	-4	i	i	i	1.9	.	.	.
CCOC(=O)c1cnc(SCC(=O)Nc2ccc(NC(=O)CC)c(OC)c2)nc1N	i	-19	i	i	i	-0.67	.	.	.
O=C(/C=C\c1ccccc1OC(=O)c1ccccc1F)c1cc2ccccc2o1	i	-3	i	i	i	-0.95	.	.	.
CNS(=O)(=O)c1cc(Br)ccc1S(=O)c1ccccc1C(=O)O (stereo unspecified)	i	-7	i	i	i	-0.99	.	.	.
O=C(Nc1ccc(Cl)cc1Cl)c1ccc(-c2ccccc2)cc1	i	-4	i	i	i	0	.	.	.
COc1ccc(-c2csc3ncn(-c4ccccc4OC)c(=O)c23)cc1OC	i	-2	i	i	i	-2.4	.	.	.
CCCC(=O)NC(Nc1cccc(C(F)(F)F)c1)C(Cl)(Cl)Cl (stereo unspecified)	-8.8*	-6	i	i	8*	-1.8	32%*	i	26%*
O=C(NCCCCc1ccccc1)C12CN(Cc3ccccc3)CC1C(c1cccc([N+](=O)[O-])c1)=NO2 (stereo unspecified)	i	-7	i	i	i	-0.01	i	i	i
COc1cc(C(=O)NCCC2=CCCCC2)ccc1OCc1c(C)noc1C	.	.	.	i	.	.	.	.	.
O=[N+]([O-])c1cccc(-c2ccc3nnc(SCc4cccnc4)n3n2)c1	.	.	.	i	.	.	.	.	.
COc1ccc(Cl)cc1Nc1nc(-c2sc(NC(=O)C(C)(C)C)nc2C)cs1	i	-5	i	i	i	0.79	.	.	.
CC(C)CCN(CCC(C)C)CC(O)Cn1c2ccccc2c(=O)c2ccccc21 (stereo unspecified)	-8.1*	-5	i	i	i	-1.7	42%*	i	28%*
COc1ccccc1NC(=O)CCC(=O)N/N=C(/C)c1ccc(C)cc1	i	-3	i	i	i	1.8	.	.	.
CCOc1ccc(NC(=O)C23CC4CC(C2)CC(c2ccccc2)(C4)C3)cc1	i	-3	i	i	i	-0.99	i	i	i
CCC(C(=O)O)N1C(=O)/C(=C/C(C)=C/c2ccccc2)SC1=S (stereo unspecified)	i	-13	i	i	i	0.93	i	i	i
CC(C)Oc1ccc(C(=O)Nc2ccccc2N2CCCC2)cc1	-14*	-5	i	i	i	-0.48	58%*	i	29%*
O=C(CSc1nc2ccccc2c2c1CCCC2)N1CCOCC1	i	-13	i	i	i	-0.99	i	i	i
CN(CC(=O)Nc1ccc(F)cc1)C(=O)CSc1nnc(Cc2ccccc2)o1	.	.	.	i	.	.	.	.	.
O=[N+]([O-])c1ccc(O)c(N=Cc2sc3ccccc3c2O)c1	i	-18	i	i	i	-0.1	.	.	.
COc1cccc(/C=N/NC(=O)c2ccncc2)c1OC(=O)c1ccc(Br)cc1	i	-16	i	i	i	-1.7	.	.	.
COc1ccc2c(c1)-c1c(ssc1=S)C(C)(C)N2C(=O)CSC1=NCCS1	-12*	-11	i	i	i	-0.03	46%*	i	38%*
CCC(C)C(=O)Nc1nc(C)c(-c2csc(Nc3cc(OC)ccc3OC)n2)s1 (stereo unspecified)	-11*	-26	i	i	i	0	40%*	i	27%*
CC(C)C(=O)NC(NC(=O)C(C)C)c1ccc([N+](=O)[O-])cc1	i	-4	i	i	i	3.3	.	.	.
COc1ccc2[nH]c(C)c(CCN(Cc3cccs3)C(=S)Nc3ccc(F)cc3)c2c1	-12*	-7	i	-17*	6*	1.4	42%*	i	27%*
COC(=O)C1=CN(Cc2ccc(C)cc2)C=C(C(=O)OC)C1c1ccc(F)c(F)c1	-11*	-10	i	i	i	0.1	i	i	39%*
SMILES	KCNK9 inh	hERG protect	KCNQ1 pot	KCNK3 inh	KCNQ1 block	Kir21 block	KCNK9 block conf	Kir2-1 spec	HEK293 Tl ctr
CC(=O)N1c2ccc3ccccc3c2C(C)CC12CCCCC2 (stereo unspecified)	-12*	-15	i	i	i	-0.91	68%*	i	48%*
Cc1cccc(NS(=O)(=O)c2cccc(C(=O)NCC(C)(C)N3CCOCC3)c2)c1	i	-10	i	i	i	0.32	.	.	.
CCOC(=O)C1=C(COc2ccccc2)NC(=O)NC1c1ccc(Br)cc1 (stereo unspecified)	i	-6	i	i	i	0.66	.	.	.
CC(=O)N1CCCC(C(=O)c2ccc3c4c(cccc24)CC3)C1 (stereo unspecified)	i	-10	i	i	i	0.98	i	i	i
CC(C)OC(=O)c1c(NS(=O)(=O)c2ccccc2)sc2c1CCCC2	i	18*	31*	i	i	-0.65	i	i	i
C=CCc1ccc(O)c(-c2ccc(O)c(CC=C)c2)c1	-18*	-17	i	i	i	-2.6	76%*	i	42%*
COc1ccc(/C=C2\SC(=S)N(CCC(=O)Nc3ccccc3C(=O)O)C2=O)cc1	i	-1	i	i	i	-0.16	i	i	i
N#Cc1cn(CCOc2ccc(F)cc2)c2ccccc12	i	-8	i	i	i	1.5	.	.	.
Cc1c(NC2=CC(=O)CCC2)c(=O)n(-c2ccccc2)n1C	i	-13	i	i	i	0.03	.	.	.
COc1ccc(-c2ccc(CO)o2)cc1N	i	1	i	i	i	1.6	.	.	.
CN(CC(=O)Nc1ccc(F)cc1)C(=O)c1cn(-c2ccccc2)nc1-c1cccs1	.	.	.	i	.	.	.	.	.
Cc1noc(C)c1CSc1nc2ccccc2c(=O)n1-c1ccc(F)cc1F	i	-7	i	i	i	-0.55	i	i	25%*
CCC(=O)N1c2ccc(S(=O)(=O)N3CCN(c4ccccc4Cl)CC3)cc2CC1C (stereo unspecified)	i	-11	i	i	i	1.2	.	.	.
